From ChEMBL document CHEMBL4689842, “EUbOPEN Chemogenomics Library wave 1” (2021)

System: HEK-293T
Assay: Multiplex assay against HEK293T
Assay type: toxicity, cell-based
Settings: human
In short: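 Per cents of healthy-nucleus cells form the tubulin, mitochondrial-mass and membrane-permeability phenotype values. Live cells were stained at seeding with Hoechst33342, BioTracker Green Microtubule Cytoskeleton Dye, MitoTracker Red and Annexin V Alexa Fluor 680. After compound addition they were imaged on a CQ1 microscope at 37°C and 5% CO2, and CellPathfinder machine-learning gating split them into Hoechst high-intensity objects or normal cells, normal cells into healthy, pyknosed or fragmented nuclei, and pyknosed cells into mitotic or apoptotic.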

[1] = 12 h, 1 µM, compound concentration 1 uM, replicate 1
[2] = 12 h, 1 µM, compound concentration 1 uM, replicate 2
[3] = 12 h, 10 µM, compound concentration 10 uM, replicate 1
[4] = 12 h, 10 µM, compound concentration 10 uM, replicate 2
[5] = 24 h, 1 µM, compound concentration 1 uM, replicate 1
[6] = 24 h, 1 µM, compound concentration 1 uM, replicate 2
[7] = 24 h, 10 µM, compound concentration 10 uM, replicate 1
[8] = 24 h, 10 µM, compound concentration 10 uM, replicate 2
[9] = 48 h, 1 µM, compound concentration 1 uM, replicate 1
[10] = 48 h, 1 µM, compound concentration 1 uM, replicate 2
[11] = 48 h, 10 µM, compound concentration 10 uM, replicate 1
[12] = 48 h, 10 µM, compound concentration 10 uM, replicate 2

## Cc1ccc(C)c(Oc2ccncc2C(=O)N2CCN(C3CC3)c3ccccc32)c1
[1]
  Population Apoptotic (%): 43%
  Population Healthy Nuclei (%): 48%
  Population Mitotic Cells (%): 56%
  Population Normal (%): 91%
  Population Pyknosed Nuclei (%): 44%
  Total Cell Count: 385
[2]
  Population Apoptotic (%): 16%
  Population Healthy Nuclei (%): 42%
  Population Mitotic Cells (%): 83%
  Population Normal (%): 96%
  Population Pyknosed Nuclei (%): 54%
  Total Cell Count: 221
[3]
  Population Apoptotic (%): 88%
  Population Healthy Nuclei (%): 23%
  Population Mitotic Cells (%): 11%
  Population Normal (%): 78%
  Population Pyknosed Nuclei (%): 62%
  Total Cell Count: 200
[4]
  Population Apoptotic (%): 56%
  Population Healthy Nuclei (%): 14%
  Population Mitotic Cells (%): 43%
  Population Normal (%): 93%
  Population Pyknosed Nuclei (%): 77%
  Total Cell Count: 112
[5]
  Population Apoptotic (%): 46%
  Population Healthy Nuclei (%): 52%
  Population Mitotic Cells (%): 53%
  Population Normal (%): 89%
  Population Pyknosed Nuclei (%): 38%
  Total Cell Count: 403
[6]
  Population Apoptotic (%): 11%
  Population Healthy Nuclei (%): 53%
  Population Mitotic Cells (%): 88%
  Population Normal (%): 98%
  Population Pyknosed Nuclei (%): 40%
  Total Cell Count: 272
[7]
  Population Apoptotic (%): 89%
  Population Healthy Nuclei (%): 29%
  Population Mitotic Cells (%): 10%
  Population Normal (%): 82%
  Population Pyknosed Nuclei (%): 53%
  Total Cell Count: 213
[8]
  Population Apoptotic (%): 68%
  Population Healthy Nuclei (%): 24%
  Population Mitotic Cells (%): 31%
  Population Normal (%): 91%
  Population Pyknosed Nuclei (%): 63%
  Total Cell Count: 127
[9]
  Population Apoptotic (%): 41%
  Population Healthy Nuclei (%): 63%
  Population Mitotic Cells (%): 58%
  Population Normal (%): 91%
  Population Pyknosed Nuclei (%): 26%
  Total Cell Count: 567
[10]
  Population Apoptotic (%): 18%
  Population Healthy Nuclei (%): 77%
  Population Mitotic Cells (%): 81%
  Population Normal (%): 97%
  Population Pyknosed Nuclei (%): 18%
  Total Cell Count: 425
[11]
  Population Apoptotic (%): 84%
  Population Healthy Nuclei (%): 40%
  Population Mitotic Cells (%): 15%
  Population Normal (%): 84%
  Total Cell Count: 206
[12]
  Population Apoptotic (%): 76%
  Population Healthy Nuclei (%): 48%
  Population Mitotic Cells (%): 23%
  Population Normal (%): 90%
  Population Pyknosed Nuclei (%): 45%
  Total Cell Count: 127
